According to ChEMBL document CHEMBL1133648, “Synthesis, stability, antiviral activity, and protease-bound structures of substrate-mimicking constrained macrocyclic inhibitors of HIV-1 protease” (J Med Chem, 2000):

Key:
MT2 [1] = assay: Concentration of compound causing death in 10% or less of cells in the absence of virus in MT2 cells infected with HIV-2 strain (ROD); format: functional, Homo sapiens
Procedure, shortened: (§1)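 Cytotoxicity controls run alongside the Melbourne antiviral test: uninfected MT2 cells at 5 × 10⁴ per well in RF10, or PBMCs at 3.75 × 10⁵ per well in RF10/IL-2, exposed to duplicate drug dilutions made from a 20 mM stock in 60% v/v ethanol. Incubated 6–7 days at 37 °C, 5% CO₂, then viable cells counted by trypan blue exclusion. CC₁₀ is the highest concentration keeping counts ≥90% of the cell-only control.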

MT2 [2] = assay: (§2) Concentration required for causing death in 10% or less of cells in the absence of virus in MT2 cells infected with HIV-1 237288 strain; format: functional, Homo sapiens; procedure, shortened: as §1
[3] = test system: Human immunodeficiency virus 1; assay: Concentration required for causing death in 10% or less of cells in the absence of virus in PBMC cells infected with HIV-1 237288 strain; format: functional; procedure, shortened: as §1
[4] = target: Human immunodeficiency virus type 1 protease (Human immunodeficiency virus 1) (UniProt Q72874); details: MT2
[5] = target: Human immunodeficiency virus type 1 protease (Human immunodeficiency virus 1) (UniProt Q72874); details: PBMC
MT2 [6] = assay: Concentration required for causing death in 10% or less of cells in the absence of virus on MT2 cells infected with HIV-1 strain 237288; format: functional, Homo sapiens; procedure, shortened: as §1
[7] = target: Human immunodeficiency virus type 1 protease (Human immunodeficiency virus 1) (UniProt Q72874); assay: Inhibition of virion associated RT activity (90% decrease) relative to untreated, infected control on MT2 cells infected with HIV-1 237288 strain; format: cell-based
Procedure, shortened: (§3)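 Drug dilutions, from a 20 mM stock in 60% v/v ethanol, added in duplicate to MT2 cells (5 × 10⁴ in RF10) or PBMCs (3.75 × 10⁵ in RF10/IL-2). Virus added immediately after: HIV-1 #237288 or HIV-2 ROD, 200 TCID₅₀ for MT2 or 300 TCID₅₀ for PBMC. After 6–7 days at 37 °C, supernatant virus precipitated with PEG and virion RT counted by scintillation, as % of virus-only control. IC₅₀ and IC₉₀ are the concentrations giving 50% and 90% reduction.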

[8] = target: Human immunodeficiency virus type 1 protease (Human immunodeficiency virus 1) (UniProt Q72874); assay: Inhibition of virion associated RT activity relative to untreated, infected control in PBMC cells infected with HIV-1 237288 strain; format: cell-based; procedure, shortened: as §3
MT2 [9] = assay: Concentration which causing death in 10% or less of cells in the absence of virus in MT2 cells infected with HIV-1 strain 237288; procedure, shortened: as §1
[10] = target: Human immunodeficiency virus type 1 protease (Human immunodeficiency virus 1, UniProt Q72874); assay: Inhibitory constant against HIV-1 protease
MT2 [11] = assay: as §2; format: functional, Human immunodeficiency virus 1; procedure, shortened: as §1

## CC(C)CCN(C[C@@H](O)[C@@H]1Cc2ccc(cc2)OCCCCCC(=O)N[C@@H](C(C)C)C(=O)N1)S(=O)(=O)c1ccc(N)cc1
MT2 [1]
  CC10: 10000 nM
MT2 [2]
  CC10: 10000 nM
[3]
  CC10: 50000 nM
[4]
  IC90: 220 nM
[5]
  IC90: 880 nM

## CCC(C)[C@@H]1NC(=O)[C@@H](NC[C@@H](O)C[C@@H](Cc2ccccc2)C(=O)N[C@H]2c3ccccc3C[C@H]2O)Cc2ccc(cc2)OCCCCCNC1=O (stereo not given in full)
MT2 [1]
  CC10: 30000 nM
MT2 [6]
  CC10: 30000 nM
[3]
  CC10: 50000 nM
[7]
  IC90: 100 nM
[8]
  IC90: 220 nM

## CC(C)CN(C[C@@H](O)[C@H](Cc1ccccc1)NC(=O)O[C@H]1CCOC1)S(=O)(=O)c1ccc(N)cc1
MT2 [9]
  CC10: 10000 nM

## CC[C@@H](C)[C@@H]1NC(=O)[C@@H](NC[C@@H](O)[C@H](Cc2ccccc2)NC(=O)[C@@H](NC(=O)c2ccc3ccccc3n2)C(C)C)Cc2ccc(cc2)OCCCNC1=O
[10]
  Ki: 0.3 nM

## CC(C)(C)NC(=O)[C@@H]1CN(Cc2cccnc2)CCN1C[C@@H](O)C[C@@H](Cc1ccccc1)C(=O)N[C@H]1c2ccccc2C[C@H]1O.O
MT2 [11]
  CC10: 10000 nM
[3]
  CC10: 10000 nM
[4]
  IC90: 93 nM
